High-throughput results deposited in PubChem by several laboratories.
Dynein cargo inh = dynein cargo transport inhibition; 3617.4 mouse cells, GR-EGFP nuclear translocation imaging; test concentration mostly 20 µM; stimulated with dexamethasone, 1 µM; hits give low values; z-score, hits read low; 0.47% of 220,000 active; AID 1381;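 active = plate z-score of nuclear minus cytoplasmic receptor signal below a set negative limit, without overly bright fluorescence or cell loss, cut at about -3.5 in these data, passing the limit was not always enough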;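 also: z-score of nuclear minus cytoplasmic ring GR-EGFP intensity difference per well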
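Also added – dexamethasone, 1.0 µM final · Buffer or medium – tet-free, stripped-serum medium · Schedule – induction 48 h, compound 1 h, agonist 30 min · Detection – formaldehyde fixation, Hoechst nuclear stain, 10x automated fluorescence imaging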
L major viab = reduces viability of Leishmania major promastigotes; resazurin fluorescence viability; inhibition, % at 10 µM; 9% of 200,000 active; in the data active = inhibition above about 50%;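 also: promastigotes grown with compound for 44 hours at 28 °C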
UPR XBP1 act = activators of adaptive arm of unfolded protein response (XBP1) | CHO-XBP1 luciferase reporter, IRE1-XBP1 UPR activation, luminescence; percent of tunicamycin response, DMSO as zero | activation, % at 20 µM | 0.33% of 330,000 active | AID 463104;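 active = versus positive control, 20 µM dose yields 30% or more activation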;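 also: 100% = tunicamycin at 10 µg/mL and 0% = DMSO only wells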
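Assay system: CHO-XBP1 luciferase reporter cells; Schedule: 6 h treatment, 37 °C; Detection: glow luminescence from Steady-Glo reagent; Benchmarks: high control tunicamycin 10 µg/mL final, low control DMSO vehicle only.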
CHOP inhibitor = inhibitors of CHOP induction in ER stress response; CHO-K1 CHOP-promoter luciferase, tunicamycin-induced, 15-18 h; inhibition, % at 10 µM; 3.8% of 220,000 active; AID 2732;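 active = compounds that reduced the stress-induced luciferase reporter signal by more than about 70% of percent inhibition, limit read from the data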;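 also: 0% = tunicamycin plus vehicle and 100% = wells without tunicamycin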
T cruzi repl = blocks replication of Trypanosoma cruzi; T. cruzi beta-gal in NIH3T3, luminescence, 90 h; inhibition, % (concentration not given with the values); 1.4% of 300,000 active; AID 1885;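 active = mean inhibition across valid replicates above about 55%, limit read from the data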;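 also: signal also drops with host cell toxicity which is not excluded here; 0% = plate median of DMSO wells and 100% = zero luminescence signal; higher percent means less beta-gal luminescence so fewer parasites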
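assay system = mouse NIH/3T3 fibroblasts infected with β-gal-expressing T. cruzi Tulahuen C4 | input = 5,000 NIH/3T3 host cells per well | buffer or medium = DMEM plus 2% FBS | timing = 3 h host attachment, then at least 90 h co-culture | measured by = GalScreen luminescence, 60 min | evaluation = luminescence reflecting intracellular parasite burden, expressed as percent inhibition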
CHOP UPR activ = apoptotic UPR (CHOP) activation. CHO-CHOP luciferase reporter, luminescence; percent of tunicamycin response over DMSO baseline. activation, % at 10 µM. 0.34% of 330,000 active. AID 449763;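 active = at 10 µM dose, activation of 40% or more, normalized to positive control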;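 also: 100% = tunicamycin at 10 µg/mL and 0% = DMSO alone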
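Test system: CHO CHOP reporter cells. Input: 500 CHO-CHOP cells per well. Medium: F12 with 10% FBS. Technique: luciferase luminescence. Measure: percent activation relative to tunicamycin control. Dosing: 10 µM compound, 0.5% DMSO. Timing: 16-18 h cell attachment, then 6 h compound exposure, 37 °C.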
Numbers without * were called inactive; nt = no result shown; ! = not confirmed by another sample. Only a selection was taken, and hits are over-represented in it overall.

SMILES	Dynein cargo inh	L major viab	UPR XBP1 act	CHOP inhibitor	T cruzi repl	CHOP UPR activ
CCc1cccc(CC)c1NC(=S)N1CCn2cccc2C1c1cccnc1 (stereo unspecified)	-0.57	83*	2	11	48	0
CSCCC(NC(=O)c1ccccc1)C(=O)Nc1ccc(NC(C)=O)cc1 (stereo unspecified)	-0.27	55*	-1	-1	0	1
CCC(C)N(C)Cc1cccc(C2(O)CCN(S(=O)(=O)c3ccc(F)cc3)CC2)c1 (stereo unspecified)	-0.6	100*	1	17	-8	1
Cc1cccc(-c2nc(=S)c3c(o2)CCCC3)c1	0.42	-3	1	77*	-8	5
ON/C=N/C(=S)Nc1ncc(C(F)(F)F)cc1Cl	1.1	90*	-2	23	3	0
O=C(NNC(=O)c1ccco1)c1cccc(Br)c1	nt	nt	0	nt	4	4
Cc1ccc(/C=C/C(O)=C2/C(=O)N(C)C3(C)CC2c2ccccc2O3)cc1 (stereo unspecified)	-1.5	79*	0	-1	34	-1
CCOCCn1c(=O)c2c(nc3n2CC(C)CN3Cc2ccccc2)n(C)c1=O (stereo unspecified)	nt	nt	-4	nt	5	0
CCCc1ccc(OCC(O)CN2CCN(c3ccccc3)CC2)cc1 (stereo unspecified)	0.081	94*	-2	-5	-7	-2
O=C(NC(=S)Nc1nc(-c2cccc([N+](=O)[O-])c2)cs1)c1ccccc1Cl	-0.79	7	0	96*	15	6
CCC1CCCCN1C(=O)c1cc(COc2ccc(-n3cncn3)cc2)on1 (stereo unspecified)	nt	nt	-8	nt	7	2
Cc1noc(C)c1C(=O)Nc1ccccc1N1CCOCC1	nt	nt	0	nt	nt	-1
O=C(c1sc2ccccc2c1Cl)N(Cc1ccco1)C1CCS(=O)(=O)C1 (stereo unspecified)	-0.34	96*	-1	-3	9	1
O=C(NC1CC2CCCC(C1)N2Cc1ccc(F)cc1)c1ccc(F)cc1 (stereo unspecified)	nt	nt	-3	nt	1	0
CC(C)[C@H](NC(=O)c1ccccc1)C(=O)OCC(=O)c1ccccc1F	0.38	5	2	3	-11	0
Cc1nnc(N(C)C(=O)c2ccc3c(c2)OCO3)s1	1.2	-4	-4	-40	-9	1
COC(=O)c1ccccc1NC(=O)CCC(=O)N1CC(C)Oc2ccc(C)cc21 (stereo unspecified)	nt	nt	0	nt	9	1
COc1ccc(CCNc2nc(Cl)nc(NC(C)(C)CO)n2)cc1OC	nt	nt	-1	nt	5	1
Cc1ccc(/C=C2\SC(=S)N(c3cccnc3)C2=O)o1	-0.72	nt	-1	33	62*	2
Cc1c2cnn(CC(=O)NCc3ccccn3)c(=O)c2c(C)n1Cc1ccccc1	nt	nt	-3	nt	-5	1
CCCCOc1ccc(/C=C/C(=O)OCC(=O)NC2CCS(=O)(=O)C2)cc1OCC (stereo unspecified)	nt	nt	-1	nt	-9	0
CCOC(=O)C1CCN(Cc2cc(C(C)C)c(O)c(C(C)C)c2)CC1	-1.2	58*	6	1	15	3
O=C(CCNC(=O)c1ccccc1Cl)NCCC1=CCCCC1	nt	nt	-2	nt	3	2
Cc1ccc2c(C(=O)CN3CCSCC3)c(C)[nH]c2c1	0.64	4	-4	48	nt	2
COc1ccccc1NC(=O)CSc1nc2n[nH]c(C)c2c(=N)n1-c1ccccc1Cl	-0.38	65*	26	46	21	1
SMILES	Dynein cargo inh	L major viab	UPR XBP1 act	CHOP inhibitor	T cruzi repl	CHOP UPR activ
COC(=O)c1ccc(OCCCCN2CC(C)OC(C)C2)cc1 (stereo unspecified)	-0.31	96*	-2	5	25	-2
O=C(NC1CC(=O)N(c2ccc3c(c2)OCCO3)C1)N1CCCCC1 (stereo unspecified)	nt	nt	-3	nt	-5	0
CCC1Sc2ccc(S(=O)(=O)CCC(=O)NCc3ccco3)cc2NC1=O (stereo unspecified)	nt	nt	-2	nt	9	-1
CCN(CCNC(=O)Nc1ccc(Cl)cc1)c1ccccc1	-0.23	96*	0	75*	21	0
O=S(=O)(NCCSc1ccccc1)c1ccc(F)cc1	0.37	-3	-3	91*	7	-2
Cc1ccc2nc(NC(=O)c3ccc(S(=O)(=O)N4CCCc5ccccc54)cc3)sc2c1	-0.00026	98*	3	76*	13	11
CC1CC(C)CN(C(=O)c2ccc3c(=O)n(Cc4ccc5c(c4)OCO5)c(=S)[nH]c3c2)C1 (stereo unspecified)	0.45	-2	-2	95*	28	-1
COc1ccc2c(C=Nc3c(C)n(C)n(-c4ccccc4)c3=O)c(O)n(Cc3ccco3)c(=O)c2c1	1	76*!	1	40	30	2
O=C(Nc1cccc(Br)c1)c1cccc(OC(=S)N2CCOCC2)c1	nt	nt	1	nt	20	1
CSc1ccc(CN2CCC(C(=O)NCc3ccc(C)cc3)CC2)cc1	0.62	92*	0	5	10	-1
CCC1CCCCN1CCCNC(=O)c1cn(CC)c2ccc(S(=O)(=O)N3CCc4ccccc4C3)cc2c1=O (stereo unspecified)	0.5	98*	4	-6	29	0
Cc1ccc(S(=O)(=O)N2CCN(C(=O)COC(=O)CNC(=O)c3ccc(Cl)cc3Cl)CC2)cc1	nt	nt	-2	nt	-7	0
Cc1cc(C)c(S(=O)(=O)Nc2ccc3c(c2)CCC3)c(C)c1	0.89	91*	0	84*	23	5
COc1ccc(OC)c(N/C(C)=C/C(=O)c2ccccc2)c1	0.32	39	1	23	56*	7
Cc1ccc(C2=NC3(CCCC3)N=C2SCC(=O)Nc2ccc3c(c2)OCCO3)cc1	2.1	73*	-2	8	31	4
CN(C(=O)c1cc(COc2ccc(F)c(F)c2)on1)C1CCOC1 (stereo unspecified)	nt	nt	-5	nt	2	3
COc1ccc2cnn(CCOc3cc(C)ccc3C(C)C)c(=O)c2c1OC	2.4	95*	-1	46	37	1
Cc1nccn1CCOc1ccc(Cl)cc1	nt	nt	-3	nt	-18	1
O=C(NC(=S)NCc1ccccc1)C1CC1	1.5	-2	-1	2	-11	1
CCCCNC(=S)NNc1c(Cl)cc(Cl)cc1Cl	0.72	-2	2	82*	15	0
COc1ccc(-c2csc(NC(=O)CSc3nc(SC)ns3)n2)cc1	-0.46	52*	-1	-4	-10	3
CO/N=C(/C)CCS(=O)(=O)c1ccccc1	0.24	-6	-3	-9	1	-1
COc1ccc(-c2cc(=O)[nH][nH]2)cc1OC	-0.036	84*	0	-6	-14	1
